Usually logD stands for the decadic logarithm of the distribution of all forms, ionised or not, between an organic phase and buffer at a given pH. What is called Ki is a dissociation constant, usually derived from enzyme kinetics or from competition with a known ligand. For orientation: IC50 means the concentration that inhibits the measured activity by half.

A value given as a limit tells only on which side of the number the result lay.

Consider seven compounds from ChEMBL document CHEMBL1149155, “Development of a new radioligand, N-(5-fluoro-2-phenoxyphenyl)-N-(2-[18F]fluoroethyl-5-methoxybenzyl)acetamide, for pet imaging of peripheral benzodiazepine receptor in primate brain” (J Med Chem, 2004).

Series [1] can be described thus: Half life was determined. It counts as ADME. The following applies: rat.
Series [2] in a line: Partition coefficient of the compound. The format is physicochemical. The following applies: octanol/water. The method, boiled down: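 LogD measured by shake-flask partition between phosphate buffer (pH 7.4) and octanol; mean of n = 3.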
In series [3] the target is GABA-A receptor; anion channel. Briefly: In vitro inhibition of [11C]flumazenil binding to GABA-A central benzodiazepine receptor of rat brain. The gist of the method: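 Rat brain sagittal cryosections (20 μm, male Sprague-Dawley) preincubated 20 min at 25 °C in 50 mM Tris-HCl pH 7.4, then incubated 30 min at 37 °C with [11C]flumazenil (1 nM) and compound 0.1–1000 nM; nonspecific binding defined with 10 μM flumazenil. Cerebellum radioactivity read by imaging plate; probit-derived IC50 converted to Ki; n = 3.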

For series [4], the species on record is Mus musculus. Briefly: Compound was tested for radioactivity level in mice adrenal glands (Compound is radiolabeled). The following applies: in vivo. The format is ADME, organism-based, Adrenal gland. The gist of the method: (§1)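 Male ddY mice (30–40 g, 9 weeks) given 18F-ligand in saline (average 8 MBq) via tail vein; four per time point killed at 5, 15, 30, 60, 120 min. Brain, liver, lung, heart, kidney, adrenal, bone and blood weighed and gamma-counted; decay-corrected %ID/g wet tissue.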

Series [5] is filed under the species Mus musculus. Description: Compound was tested for radioactivity level in mice kidney (Compound is radiolabeled). The format is ADME, organism-based. The following applies: in vivo. The gist of the method:
as §1

For series [6], the species on record is Mus musculus. Description: Compound was tested for radioactivity level in mice lungs (Compound is radiolabeled). The following applies: in vivo. The format is ADME, organism-based. The gist of the method: as §1
Series [7] concerns the target Translocator protein (Rattus norvegicus, UniProt P16257). Briefly: In vitro inhibition of [11C]2 binding to Peripheral benzodiazepine receptor (PBR) in rat brain. The format is tissue-based.
The species named for series [8] is Mus musculus. Description: Compound was tested for radioactivity level in mice heart (Compound is radiolabeled). It counts as ADME, organism-based. The following applies: in vivo. The method, boiled down: as §1
Series [9] is filed under the species Mus musculus. Description: Compound was tested for radioactivity level in mice brain (Compound is radiolabeled); 2.2-4.9% ID/g. The format is ADME, organism-based. The following applies: in vivo. The gist of the method: as §1
For series [10], the species on record is Mus musculus. Briefly: Compound (0.09% dose/g) was tested for accumulation in mice bone (Compound is radiolabeled) after 120 min; No increase. It counts as ADME, organism-based, Bone element. The following applies: in vivo, 2 h. The gist of the method:
as §1

For series [11], the species on record is Mus musculus. Description: Compound (0.31% dose/g) was tested for accumulation in mice bone (Compound is radiolabeled) after 30 min; Low increase. It counts as ADME, organism-based. The following applies: in vivo, 0.5 h. The gist of the method: as §1
Series [12] concerns the target Translocator protein (Homo sapiens, UniProt P30536). Briefly: Binding affinity for Peripheral benzodiazepine receptor compared to [11C]2 in monkey brain (No affinity). Set-up: species or system Cercopithecidae. The following applies: target entry is the homologue from another species.
The target in series [13] is GABA-A receptor; anion channel. Briefly: Inhibition of [11C]flumazenil binding to GABA-A central benzodiazepine receptor of monkey brain.

Translocator protein (Rattus norvegicus, UniProt P16257), sequence (P16257 whole entry, looked up): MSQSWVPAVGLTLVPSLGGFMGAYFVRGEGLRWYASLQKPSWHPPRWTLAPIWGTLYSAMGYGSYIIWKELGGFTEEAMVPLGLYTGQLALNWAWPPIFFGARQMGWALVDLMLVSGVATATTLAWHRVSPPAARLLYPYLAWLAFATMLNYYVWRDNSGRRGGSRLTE
Translocator protein (Homo sapiens, UniProt P30536), sequence (P30536 whole entry): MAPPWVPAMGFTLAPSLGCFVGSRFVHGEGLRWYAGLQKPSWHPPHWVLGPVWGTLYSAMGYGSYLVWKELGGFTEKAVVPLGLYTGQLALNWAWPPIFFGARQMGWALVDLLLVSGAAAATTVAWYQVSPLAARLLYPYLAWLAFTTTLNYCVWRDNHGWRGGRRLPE

Take `COc1ccc(OCCF)c(CN(C(C)=O)c2cc(F)ccc2Oc2ccccc2)c1`: the T1/2 in series [1] amounted to 1.83 h. This compound had a logD in series [2] of 3.81. Besides, the Ki in [3] is more than 1000 nM; on Translocator protein [7], 0.078 nM. Moreover, the Radioactivity level in the series listed under Mus musculus [4] was more than 5%; in the series listed under Mus musculus [5] it was more than 5%; in the series listed under Mus musculus [6], more than 5%; in the series filed under Mus musculus [8] it was more than 5%; in the series listed under Mus musculus [9], less than 4.9%. For the same compound, the Activity entry is reported as “Not Active” in the series filed under Mus musculus [10] and “Partially active” in the series listed under Mus musculus [11].

For `COc1ccc(OCCOS(=O)(=O)c2ccc(C)cc2)c(CN(C(C)=O)c2cc(F)ccc2Oc2ccccc2)c1`, the logD in [2] was determined as 4.65. For the same compound, the Ki in series [3] was more than 1000 nM; at Translocator protein [7], 18.1 nM.

Take `COc1ccc(OC)c(CN(C(C)=O)c2cc(F)ccc2Oc2ccccc2)c1`: the logD in series [2] is 3.65. Further, the results for the Ki (in [3]; on Translocator protein [7]) were more than 1000 nM and 0.16 nM, respectively.

In [1], `COc1ccc(OCF)c(CN(C(C)=O)c2cc(F)ccc2Oc2ccccc2)c1` gave a T1/2 of 1.83 h. For the same compound, the logD in series [2] is 3.7. The Ki was more than 1000 nM in [3] and 0.17 nM at Translocator protein [7]. The Radioactivity level in the series listed under Mus musculus [4], in the series listed under Mus musculus [5], in the series listed under Mus musculus [6] and in the series listed under Mus musculus [8] was more than 5% in each case. Moreover, the Activity in the series filed under Mus musculus [10] worked out at 5.6%.

The compound `COc1ccc(OCI)c(CN(C(C)=O)c2cc(F)ccc2Oc2ccccc2)c1` showed a logD in series [2] of 4.02. For the same compound, the Ki was more than 1000 nM in series [3] and 4.8 nM on Translocator protein [7].

With `CC(=O)Nc1cc(F)ccc1Oc1ccccc1`, the IC50 result was “Not Active” on Translocator protein [12] and more than 10000 nM in series [13].

As to `CCC(C)N(C)C(=O)c1cc2ccccc2c(-c2ccccc2Cl)n1` (stereo not drawn) [PK-11195], in [2], the logD was 2.78. For the same compound, the Ki in series [3] was more than 1000 nM.
